From ChEMBL document CHEMBL1145773, “Design, synthesis, SAR, and molecular modeling studies of acylthiocarbamates: a novel series of potent non-nucleoside HIV-1 reverse transcriptase inhibitors structurally related to phenethylthiazolylthiourea derivatives” (J Med Chem, 2003)

Key:
MT-4 (Homo sapiens) = experiment: Concentration required to reduce the viability of mock-infected MT-4 cells by 50% was determined by MTT method; settings: MT4
MT4 = experiment: Selectivity index which is the ratio of CC50 and EC50 was determined; type: functional, Homo sapiens
How it was run: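 MT-4 cells (1 × 10^4/well) were seeded with or without serial compound dilutions, then infected with HIV-1 IIIB at enough CCID50 for complete cytopathogenicity by day 4. Cultures were incubated at 37 °C and viability was read by MTT. […] Cytotoxicity was run in parallel on mock-infected cells, and SI = CC50/EC50. Data are means of three separate experiments.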

[1] = system: Human immunodeficiency virus 1; experiment: Anti HIV-1 activity of selected N-acylthiocarbamates against Y181C resistant mutant; type: functional, organism-based
How it was run: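 Acutely infected MT-4 cells (1 × 10⁴ cells/well) incubated at 37 °C with serial compound dilutions (DMSO stock, diluted in medium) and Y181C mutant virus (NIH N119; titer 1.3 × 10⁶ CCID₅₀/mL) dosed to cause full cytopathogenicity by day 4. Viability read by MTT; EC₅₀ = concentration giving 50% protection from virus-induced cytopathogenicity.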

[2] = system: Human immunodeficiency virus 1; experiment: Concentration required to reduce the amount of p24 by 90% in HIV-1 infected C8166 cultures; type: functional, organism-based; settings: Human immunodeficiency virus 1, C8166
How it was run: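 C8166 cells (1 × 10^4/well) were infected with wt HIV-1 in the presence of graded compound concentrations, with DMSO stocks diluted in culture medium. After incubation at 37 °C, p24 antigen was measured by immunoenzymatic kit. EC90 is the concentration lowering p24 by 90%.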

[3] = target: Human immunodeficiency virus type 1 reverse transcriptase (Human immunodeficiency virus 1, UniProt Q72547); experiment: Activity of selected HIV-1 N-acylthiocarbamates in enzyme assay against Virion-Associated reverse transcriptase
How it was run: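 Virion-associated RT from stock virus disrupted with 0.5% NP-40. Incubation 60 min at 37 °C, then acid-insoluble radioactivity counted on glass fiber filters.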

Structure (SMILES) | CC50 (MT-4 (Homo sapiens)) | SI (MT4) | EC50 [1] | EC90 [2] | IC50 [3]
O=C(COc1ccccc1)N(C(=S)OCCOc1ccccc1)c1ccccc1 | 103 µM | 17.1 |  |  | 
O=C(c1ccc(Cl)cc1Cl)N(C(=S)OCCOc1ccccc1)c1ccccc1 | 43 µM | 3.7 |  |  | 
O=C(/C=C/c1ccccc1)N(C(=S)OCCOc1ccccc1)c1ccccc1 | 66.6 µM | 8.65 |  |  | 
O=C(c1ccccc1)N(C(=S)OCc1ccco1)c1ccccc1 | 38.3 µM |  |  |  | 
O=C(c1ccccc1)N(C(=S)OCCOc1ccccc1)C1CCCCC1 | > 200 µM |  |  |  | 
CCc1ccccc1N(C(=O)c1cccs1)C(=S)OCCN1C(=O)c2ccccc2C1=O | > 100 µM | >9 |  |  | 
O=C1c2ccccc2C(=O)N1CCOC(=S)N(C(=O)c1ccc(Cl)cc1)c1ccc(Cl)cc1 | > 100 µM | >4000 | 11.6 µM | 0.02 µM | 
O=C(c1cc(Cl)cc(Cl)c1)N(C(=S)OCCOc1ccccc1)c1ccccc1 | 43 µM | 4.8 |  |  | 
COc1cccc(N(C(=O)c2cccs2)C(=S)OCCN2C(=O)c3ccccc3C2=O)c1 | > 100 µM | >28 |  |  | 
S=C(NCCc1ccccn1)Nc1ccc(Br)cn1 [TROVIRDINE] | 60 µM | 3000 | 1.2 µM | 0.015 µM | 4.2 µM
O=C1c2ccccc2C(=O)N1CCOC(=S)N(C(=O)c1cccs1)c1ccc(I)cc1 | 18 µM | 1800 |  |  | 
CC(COc1ccccc1)OC(=S)N(C(=O)COc1ccccc1)c1ccccc1 (stereo unspecified) | 122 µM | 87.4 |  |  | 
CC(COc1ccccc1)OC(=S)N(C(=O)c1ccccc1)c1ccccc1 (stereo unspecified) | > 200 µM | >153.8 |  |  | 
O=C(c1ccc(Cl)cc1)N(C(=S)OCCc1ccccc1)c1ccccc1 | 43 µM | 10.7 |  |  | 
CC(COc1ccccc1)OC(=S)N(C(=O)c1cccs1)c1cccc(Cl)c1 (stereo unspecified) | > 100 µM | >9 |  |  | 
O=C(/C=C/c1ccccc1)N(C(=S)OCCc1ccccc1)c1ccccc1 | 40.4 µM | 9 |  |  | 
CC(COc1ccccc1)OC(=S)N(C(=O)c1ccco1)c1ccccc1 (stereo unspecified) | 51.5 µM | 39.6 |  |  | 
CCOc1ccc(N(C(=O)c2ccc(Cl)nc2)C(=S)OCCN2C(=O)c3ccccc3C2=O)cc1 |  | >200 |  |  | 
O=C(c1cccs1)N(C(=S)OCCOc1ccccc1)c1ccccc1 | 125 µM | 14.5 |  |  | 
Cc1ccc(N(C(=O)c2cccs2)C(=S)OCCN2C(=O)c3ccccc3C2=O)cc1 | > 100 µM | >250 |  |  | 

Structure (SMILES) | CC50 (MT-4 (Homo sapiens)) | SI (MT4) | EC50 [1] | EC90 [2] | IC50 [3]
O=C1c2ccccc2C(=O)N1CCOC(=S)N(C(=O)c1cccs1)c1ccc([N+](=O)[O-])cc1 | 168 µM | 16800 | 58 µM |  | 
CC(COc1ccccc1)OC(=S)N(C(=O)c1cccs1)c1ccccc1 (stereo unspecified) | > 200 µM | >100 |  |  | 
O=C(c1ccco1)N(C(=S)OCc1ccccc1)c1ccccc1 |  | 1.9 |  |  | 
O=C1c2ccccc2C(=O)N1CCOC(=S)N(C(=O)c1ccccc1)c1ccc(Br)cc1 | > 200 µM | >5714 |  |  | 
CC(=O)Oc1ccccc1C(=O)N(C(=S)OCCOc1ccccc1)c1ccccc1 | > 200 µM | >21 |  |  | 
O=C1c2ccccc2C(=O)N1CCOC(=S)N(C(=O)c1cccs1)c1cccc(Br)c1 | 53 µM | 44 |  |  | 
CC(COc1ccccc1)OC(=S)N(C(=O)c1cccc([N+](=O)[O-])c1)c1ccccc1 (stereo unspecified) | > 200 µM | >55.5 |  |  | 
CCN(CC)c1ccc(N(C(=O)c2cccs2)C(=S)OCCN2C(=O)c3ccccc3C2=O)cc1 | > 100 µM | 9 |  |  | 
CC(=O)c1cccc(N(C(=O)c2cccs2)C(=S)OCCN2C(=O)c3ccccc3C2=O)c1 | > 100 µM | >17 |  |  | 
Cc1ccccc1N(C(=O)c1cccs1)C(=S)OCCN1C(=O)c2ccccc2C1=O | > 100 µM | >9 |  |  | 
CCCCOC(=O)N(C(=S)OC(C)COc1ccccc1)c1ccccc1 (stereo unspecified) | > 200 µM | >4 |  |  | 
Cc1ccc(C(=O)N(C(=S)OCCOc2ccccc2)c2ccccc2)cc1 | > 200 µM | >20.2 |  |  | 
O=C(c1ccccc1)N(C(=S)OCCc1ccccc1)c1ccccc1 | 91 µM | 22 |  |  | 
CCCOC(=O)N(C(=S)OC(C)COc1ccccc1)c1ccccc1 (stereo unspecified) | > 200 µM | >1.5 |  |  | 
COc1cc(C(=O)N(C(=S)OCCOc2ccccc2)c2ccccc2)cc(OC)c1OC | > 200 µM | >20.8 |  |  | 
O=C1c2ccccc2C(=O)N1CCOC(=S)N(C(=O)c1ccccc1)c1ccc(Cl)cc1 | > 200 µM | >2000 | > 100 µM | 0.13 µM | 
O=C(c1ccccc1)N(C(=S)OCCSc1ccccc1)c1ccccc1 | 44 µM |  |  |  | 
O=C1c2ccccc2C(=O)N1CCOC(=S)N(C(=O)c1ccccc1)c1ccccc1 | > 200 µM | >500 | > 100 µM | 0.8 µM | 
O=C(c1ccco1)N(C(=S)OCCOc1ccccc1)c1ccccc1 | 82 µM | 9.7 |  |  | 
O=C1c2ccccc2C(=O)N1CCOC(=S)N(C(=O)c1ccco1)c1ccc([N+](=O)[O-])cc1 | 18 µM | 2250 | 14 µM | 0.005 µM | 

Structure (SMILES) | CC50 (MT-4 (Homo sapiens)) | SI (MT4) | EC50 [1] | EC90 [2] | IC50 [3]
O=C(c1ccccc1)N(C(=S)OCCOc1ccccc1)c1ccccc1 | 122 µM | 15.2 |  |  | 
O=C(c1ccco1)N(C(=S)OCCc1ccccc1)c1ccccc1 | 102 µM | 24 |  |  | 
O=C(c1ccc(Cl)c([N+](=O)[O-])c1)N(C(=S)OCCOc1ccccc1)c1ccccc1 | 80 µM | 10.5 |  |  | 
O=C1c2ccccc2C(=O)N1CCOC(=S)N(C(=O)c1cccs1)c1cccc([N+](=O)[O-])c1 | 100 µM | 263 |  |  | 
CC(COc1ccccc1)OC(=S)N(C(=O)c1cccs1)c1ccc(Cl)cc1 (stereo unspecified) | > 100 µM | >9 |  |  | 
O=C1c2ccccc2C(=O)N1CCOC(=S)N(C(=O)c1cccs1)c1cccc(C(F)(F)F)c1 | > 100 µM | >9 |  |  | 
CC(COc1ccccc1)OC(=S)N(C(=O)c1cccc2ccccc12)c1ccccc1 (stereo unspecified) |  | >33.3 |  |  | 
O=C1c2ccccc2C(=O)N1CCOC(=S)N(C(=O)c1cccs1)c1ccccc1Cl | > 100 µM | 9 |  |  | 
O=C(c1ccc(Cl)cc1)N(C(=S)OCCOc1ccccc1)c1ccccc1 | 133 µM | 12.9 |  |  | 
COc1ccccc1N(C(=O)c1cccs1)C(=S)OCCN1C(=O)c2ccccc2C1=O | > 100 µM | >9 |  |  | 
O=C(c1ccccc1)N(C(=S)OCCOc1ccccc1)c1ccc(F)cc1 | 70.7 µM | 17.6 |  |  | 
CC(COc1ccccc1)OC(=S)N(C(=O)c1cccs1)c1ccc([N+](=O)[O-])cc1 (stereo unspecified) | 63 µM | 10.5 |  |  | 
CCc1ccc(N(C(=O)c2ccco2)C(=S)OCCN2C(=O)c3ccccc3C2=O)cc1 | > 100 µM | >3333 |  |  | 
O=C1c2ccccc2C(=O)N1CCOC(=S)N(C(=O)c1cccs1)c1cccc(Cl)c1 | > 100 µM | >17 |  |  | 
O=C1c2ccccc2C(=O)N1CCOC(=S)N(C(=O)c1cccs1)c1cccc(F)c1 | > 100 µM | >9 |  |  | 
O=C1c2ccccc2C(=O)N1CCOC(=S)N(C(=O)c1cccs1)c1ccc(F)cc1 | > 100 µM | >1000 |  |  | 
CC(COc1ccccc1)OC(=S)N(C(=O)Oc1ccccc1)c1ccccc1 (stereo unspecified) | > 200 µM |  |  |  | 
Cc1cccc(N(C(=O)c2cccs2)C(=S)OCCN2C(=O)c3ccccc3C2=O)c1 | > 100 µM | >10 |  |  | 
